Measured values published in ChEMBL document CHEMBL4002597, “Exploration of novel piperazine or piperidine constructed non-covalent peptidyl derivatives as proteasome inhibitors” (Eur J Med Chem, 2017).
Activity calls are given as the source filed them. No cut-off for these calls is given here.

Experiments:
[1] = biological target: T1, Proteasome Macropain subunit MB1 (Homo sapiens, UniProt P28074); assay: Inhibition of chymotrypsin-like activity of human 20S proteasome pretreated for 15 mins followed by Suc-Leu-Leu-Val-Tyr-AMC substrate addition by fluorescence assay
T1 sequence (P28074 whole entry): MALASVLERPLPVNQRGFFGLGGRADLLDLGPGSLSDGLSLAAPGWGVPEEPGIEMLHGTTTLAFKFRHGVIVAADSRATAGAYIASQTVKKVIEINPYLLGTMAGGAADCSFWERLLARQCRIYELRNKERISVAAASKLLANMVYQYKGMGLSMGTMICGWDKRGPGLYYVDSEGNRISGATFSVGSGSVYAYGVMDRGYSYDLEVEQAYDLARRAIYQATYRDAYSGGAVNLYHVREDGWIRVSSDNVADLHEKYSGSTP
Summary of the method: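 Purified human proteasome (25 μg/mL) in 100 mM Tris-HCl pH 8.0 preincubated with compound 15 min, then Suc-Leu-Leu-Val-Tyr-AMC (50 μM) added; 50 μL reaction. AMC release followed as fluorescence increase at ex 355/em 460 nm. IC50 from sigmoidal variable-slope fit.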

[2] = test system: RPMI-8226; assay: Cytotoxicity against human RPMI8226 cells measured after 72 hrs by MTS assay; type: functional, cell-based; conditions: RPMI-8226, 72 h
Summary of the method: (§1)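 MM-1S seeded at 2 × 10⁴/well or RPMI 8226 at 0.5 × 10⁴/well, 100 μL, exposed to compound 72 h. MTS added (0.5 mg/mL final) for 2–4 h, absorbance read at 490 nm with 690 nm background subtraction. Inhibition = (A_control − A_sample)/A_control; IC50 from sigmoidal variable-slope nonlinear fit.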

[3] = test system: MM1.S; assay: Cytotoxicity against human MM1S cells measured after 72 hrs by MTS assay; type: functional, cell-based; summary of the method: as §1
[4] = biological target: T2, Proteasome subunit beta type-5 (Mus musculus) (UniProt O55234); assay: Inhibition of chymotrypsin-like activity of 20S proteasome in mouse blood at 2.5 uM pretreated for 40 mins followed by Suc-Leu-Leu-Val-Tyr-AMC substrate addition by fluorescence assay relative to control
T2 sequence (whole entry): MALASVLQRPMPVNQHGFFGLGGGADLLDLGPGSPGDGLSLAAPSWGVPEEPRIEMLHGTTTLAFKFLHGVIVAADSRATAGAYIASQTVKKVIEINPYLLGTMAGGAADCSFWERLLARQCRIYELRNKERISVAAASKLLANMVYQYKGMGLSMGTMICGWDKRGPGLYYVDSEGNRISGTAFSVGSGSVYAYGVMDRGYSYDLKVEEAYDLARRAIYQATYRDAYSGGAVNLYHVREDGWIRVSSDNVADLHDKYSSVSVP
Summary of the method: (§2)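 Normal mouse whole blood incubated with compound (1:50 volume ratio) 40 min, then pelleted. Cells lysed in 5 mM EDTA pH 8.0 at 4 °C 60 min, lysate protein by Bradford. 100 μg protein assayed in 20 mM HEPES pH 8.0, 0.5 mM EDTA, 0.05% SDS, 1% DMSO with 50 μM […]; fluorescence ex 355/em 460 nm.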

[5] = biological target: T2, Proteasome subunit beta type-5 (Mus musculus); assay: Inhibition of chymotrypsin-like activity of 20S proteasome in mouse blood at 0.5 uM pretreated for 40 mins followed by Suc-Leu-Leu-Val-Tyr-AMC substrate addition by fluorescence assay; summary of the method: as §2
[6] = test system: Mus musculus; assay: In vivo inhibition of chymotrypsin-like activity of 20S proteasome in blood cell of BALB/c mouse at 5 mg/kg, iv after 2 hrs using Suc-Leu-Leu-Val-Tyr-AMC substrate measured by fluorescence assay; type: functional
Summary of the method: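 BALB/c mice 6-8 weeks, 3 per group, single i.v. dose; positive control 5 mg/kg. Tail-vein blood taken at 1, 2 and 24 h into K2-EDTA tubes. Blood PBS-washed, cells lysed in 5 mM EDTA pH 8.0 for 60 min at 4 °C, clarified lysate assayed for chymotrypsin-like activity as in the in vitro assay.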

[7] = Half-life in mouse plasma at 2 uM by LC-MS/MS analysis; type: ADME, cell-free
Summary of the method: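 Mouse plasma on sodium heparin. 10 mM DMSO stocks diluted to 0.02 mM in 0.05 M sodium phosphate with 0.5% BSA, then spiked into pre-warmed plasma to 2 µM final, duplicates (n=2), 37 °C water bath. Each time point quenched with acetonitrile; sonicated, shaken, centrifuged, supernatant diluted 1:1 in water, LC-MS/MS.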

| IC50 [1] | SMILES | IC50 [2] | IC50 [3] | further results |
| --- | --- | --- | --- | --- |
| 41 nM | CC(C)(C)CNC(=O)C[C@H](NC(=O)N1CCC(NC(=O)c2cnccn2)CC1)C(=O)N[C@@H](Cc1ccccc1)C(=O)NCc1ccccc1Cl |  |  |  |
| 0.7 nM | CC(C)(C)CNC(=O)C[C@H](NC(=O)N1CCC(C(=O)Nc2cccnc2)CC1)C(=O)N[C@@H](CCc1ccccc1)C(=O)NCc1ccccc1Cl | 20.8 nM | 20.7 nM | inhibition [4]: > 70% |
| 18 nM | CC(C)(C)CNC(=O)C[C@H](NC(=O)N1CCC(C(=O)Nc2cnccn2)CC1)C(=O)N[C@@H](Cc1ccccc1)C(=O)NCc1ccccc1Cl |  |  |  |
| 2.6 nM | CC(C)(C)CNC(=O)C[C@H](NC(=O)C1CCN(C(=O)c2ccc(F)cc2)CC1)C(=O)N[C@@H](CCc1ccccc1)C(=O)NCc1ccccc1Cl | 22.7 nM | 31.8 nM |  |
| 25.7 nM | COc1ccc(NC(=O)C2CCN(C(=O)N[C@@H](CC(=O)NCC(C)(C)C)C(=O)N[C@@H](CCc3ccccc3)C(=O)NCc3ccccc3Cl)CC2)cc1 |  |  |  |
| 6.6 nM | CC(C)(C)CNC(=O)C[C@H](NC(=O)N1CCC(C(=O)Nc2cnccn2)CC1)C(=O)N[C@@H](CCc1ccccc1)C(=O)NCc1ccc(F)cc1F |  |  |  |
| 0.6 nM | CC(C)(C)CNC(=O)C[C@H](NC(=O)N1CCC(C(=O)Nc2cnccn2)CC1)C(=O)N[C@@H](CCc1ccccc1)C(=O)NCc1ccccc1Cl | 17.1 nM | 15.8 nM | inhibition [4]: > 70% |
| 0.9 nM | CC(C)(C)CNC(=O)C[C@H](NC(=O)N1CCC(C(=O)Nc2nccs2)CC1)C(=O)N[C@@H](CCc1ccccc1)C(=O)NCc1ccccc1Cl | 10.2 nM | 7.2 nM | inhibition [5]: Active; inhibition [4]: Active |
| 10.8 nM | CC(C)(C)CNC(=O)C[C@H](NC(=O)N1CCC(NC(=O)c2cnccn2)CC1)C(=O)N[C@@H](CCc1ccccc1)C(=O)NCc1ccc(F)cc1F |  |  |  |
| 21.8 nM | CC(C)C[C@H](NC(=O)[C@H](CC(=O)NCC(C)(C)C)NC(=O)N1CCC(NC(=O)c2cnccn2)CC1)C(=O)NCc1ccccc1Cl |  |  |  |
| 1.2 nM | CC(C)(C)CNC(=O)C[C@H](NC(=O)N1CCC(NC(=O)c2ccc(F)cc2)CC1)C(=O)N[C@@H](CCc1ccccc1)C(=O)NCc1ccccc1Cl | 8.4 nM | 6.3 nM | inhibition in vivo at 5 mg/kg [6]: > 50%; inhibition [4]: > 70%; half-life at 2 µM [7]: 11.2 h |
| 10 nM | CC(C)(C)CNC(=O)C[C@H](NC(=O)N1CCC(NC(=O)c2cnccn2)CC1)C(=O)N[C@@H](CCc1ccccc1)C(=O)NCc1ccc2c(c1)OCO2 |  |  |  |
| 1.5 nM | CC(C)(C)CNC(=O)C[C@H](NC(=O)N1CCC(C(=O)Nc2ccc(F)cc2)CC1)C(=O)N[C@@H](CCc1ccccc1)C(=O)NCc1ccccc1Cl | 13.9 nM | 12.5 nM | inhibition [5]: Active; inhibition [4]: Active |
|  | CC(C)C[C@H](NC(=O)[C@H](CCc1ccccc1)NC(=O)CN1CCOCC1)C(=O)N[C@@H](Cc1ccccc1)C(=O)N[C@@H](CC(C)C)C(=O)[C@@]1(C)CO1 [CARFILZOMIB] |  | 1.5 nM | inhibition [5]: Active; inhibition [6]: Active; inhibition [4]: Active |
| 192 nM | CC(C)(C)CNC(=O)C[C@H](NC(=O)N1CCC(C(=O)Nc2ccc(C(F)(F)F)cc2)CC1)C(=O)N[C@@H](CCc1ccccc1)C(=O)NCc1ccccc1Cl |  |  |  |
| 1.1 nM | CC(C)(C)CNC(=O)C[C@H](NC(=O)N1CCC(NC(=O)c2cnccn2)CC1)C(=O)N[C@@H](CCc1ccccc1)C(=O)NCc1ccccc1Cl | 20.3 nM | 18.8 nM |  |
| 2.4 nM | CC(C)(C)CNC(=O)C[C@H](NC(=O)C1CCN(C(=O)c2cnccn2)CC1)C(=O)N[C@@H](CCc1ccccc1)C(=O)NCc1ccccc1Cl | 15.9 nM | 11.8 nM |  |
| 19.7 nM | C[C@H](NC(=O)[C@H](CC(=O)NCC(C)(C)C)NC(=O)N1CCC(C(=O)Nc2cnccn2)CC1)C(=O)NCc1ccccc1Cl |  |  |  |
| 3.8 nM | CC(C)(C)CNC(=O)C[C@H](NC(=O)N1CCN(C(=O)c2ccc(F)cc2)CC1)C(=O)N[C@@H](CCc1ccccc1)C(=O)NCc1ccccc1Cl |  |  |  |
| 1 nM | CC(C)(C)CNC(=O)C[C@H](NC(=O)N1CCC(C(=O)Nc2ccccn2)CC1)C(=O)N[C@@H](CCc1ccccc1)C(=O)NCc1ccccc1Cl | 3.8 nM | 4.3 nM |  |
| 11.6 nM | CC(C)C[C@H](NC(=O)[C@H](CC(=O)NCC(C)(C)C)NC(=O)N1CCC(C(=O)Nc2cnccn2)CC1)C(=O)NCc1ccccc1Cl |  |  |  |
| 2.9 nM | CC(C)(C)CNC(=O)C[C@H](NC(=O)N1CCC(C(=O)Nc2cnccn2)CC1)C(=O)N[C@@H](CCc1ccccc1)C(=O)NCc1ccc2c(c1)OCO2 |  |  |  |
| 7 nM | CC(C)(C)CNC(=O)C[C@H](NC(=O)N1CCC(C(=O)Nc2ccon2)CC1)C(=O)N[C@@H](CCc1ccccc1)C(=O)NCc1ccccc1Cl |  |  |  |
| 13.3 nM | C[C@H](NC(=O)[C@H](CC(=O)NCC(C)(C)C)NC(=O)N1CCC(NC(=O)c2cnccn2)CC1)C(=O)NCc1ccccc1Cl |  |  |  |
| 1 nM | CC(C)(C)CNC(=O)C[C@H](NC(=O)N1CCC(C(=O)NCc2nccs2)CC1)C(=O)N[C@@H](CCc1ccccc1)C(=O)NCc1ccccc1Cl | 20.7 nM | 22.5 nM | inhibition [5]: Active; inhibition [4]: Active |
|  | CC(C)(C)CNC(=O)C[C@H](NC(=O)c1ccc(F)cc1)C(=O)N[C@@H](CCc1ccccc1)C(=O)NCc1ccccc1Cl |  |  | half-life at 2 µM [7]: 5.61 h |
